Reference: ChEMBL document CHEMBL5634075, “An electrophilic fragment screening for the development of small molecules targeting caspase-2” (Eur J Med Chem, 2023)
Where “and” joins values, the source holds several entries; their conditions need not be identical. Equal values may be shown once. Calls of active or inactive are those of the source. The calls are words filed in the database; no cut-off is given here. Where a SMILES comes first, the peptide text is derived from it.

Key:
[1] = molecular target: T1, Caspase-3 (Homo sapiens, UniProt P42574); experiment: Inhibition of recombinant caspase-3 (unknown origin) at 125 uM using Ac-DEVD-AFC as substrate measured after 40 mins by fluorescence assay relative to control; conditions: recombinant caspase-3, probe Ac-DEVD-AFC
T1 sequence (P42574 whole entry): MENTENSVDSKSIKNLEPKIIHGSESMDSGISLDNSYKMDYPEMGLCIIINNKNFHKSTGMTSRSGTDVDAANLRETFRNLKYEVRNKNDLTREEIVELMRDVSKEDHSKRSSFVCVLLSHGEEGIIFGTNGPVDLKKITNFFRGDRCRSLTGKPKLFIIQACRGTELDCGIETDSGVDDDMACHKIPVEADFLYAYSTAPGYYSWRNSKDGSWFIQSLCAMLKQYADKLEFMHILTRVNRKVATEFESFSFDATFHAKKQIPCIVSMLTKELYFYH

[2] = molecular target: T2, Caspase-2 (Homo sapiens, UniProt P42575); experiment: Inhibition of recombinant caspase-2 (unknown origin) using Z-VDVAD-AFC as substrate measured after 40 mins by fluorescence assay
T2 sequence (P42575 whole entry): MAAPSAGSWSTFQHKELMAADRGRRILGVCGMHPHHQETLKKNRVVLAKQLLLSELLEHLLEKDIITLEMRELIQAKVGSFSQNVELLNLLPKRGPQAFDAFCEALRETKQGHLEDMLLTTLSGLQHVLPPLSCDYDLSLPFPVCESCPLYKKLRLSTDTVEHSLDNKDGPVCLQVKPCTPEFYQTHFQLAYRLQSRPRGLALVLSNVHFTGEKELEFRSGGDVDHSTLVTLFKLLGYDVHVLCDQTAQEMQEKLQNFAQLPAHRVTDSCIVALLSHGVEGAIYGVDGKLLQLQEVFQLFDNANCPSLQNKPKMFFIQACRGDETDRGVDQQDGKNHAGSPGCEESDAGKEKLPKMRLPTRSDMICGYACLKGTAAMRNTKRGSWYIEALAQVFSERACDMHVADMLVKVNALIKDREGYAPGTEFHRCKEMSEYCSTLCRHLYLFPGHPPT
Procedure, shortened: (§1)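 Ten-point curves in duplicate, 0.4 nM–100 µM. Enzyme (5 nM caspase-2 or cp-caspase-2) in MES pH 6.5 buffer with 10 mM DTT, preincubated with compound 40 min at 37 °C. Then 5 µM Z-VDVAD-AFC. AFC read at ex 400/em 505 nm every 3 min for 1 h. Background-corrected 40-min values fitted to four-parameter sigmoidal curves. Mean ± SEM of N independent experiments.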

[3] = molecular target: T1, Caspase-3; experiment: Inhibition of recombinant caspase-3 (unknown origin) at 62.5 uM using Ac-DEVD-AFC as substrate measured after 40 mins by fluorescence assay relative to control; conditions: recombinant caspase-3, probe Ac-DEVD-AFC
[4] = molecular target: T3, Caspase-2 (Homo sapiens) (UniProt P42575); experiment: Inhibition of recombinant caspase-2 (unknown origin) at 6.25 uM using Z-VDVAD-AFC as substrate measured after 40 mins by fluorescence assay relative to control
T3 sequence (whole entry): T2 sequence (P42575 whole entry)
Procedure, shortened: (§2)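 Two-point single-run screen in duplicate at 12.5 and 6.25 µM. Then 5 µM Z-VDVAD-AFC, 40 min at 37 °C, stopped with 5 M acetic acid. AFC fluorescence read at ex 400/em 505 nm, corrected for buffer+protein background.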

[5] = molecular target: T2, Caspase-2; experiment: Inhibition of recombinant cp-caspase-2 (unknown origin) using Z-VDVAD-AFC as substrate measured after 40 mins by fluorescence assay
Procedure, shortened: as §1

[6] = molecular target: T3, Caspase-2 (Homo sapiens); experiment: Covalent irreversible binding affinity to recombinant caspase-2 (unknown origin) assessed as modification at Cys320 residue measured after 1 hr by trypsin digestion based UPLC-MS/MS analysis
Procedure, shortened: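 Recombinant caspase-2 (34 µM, 15 µL) mixed with test compound (1 µL of 10 mM DMSO stock), brought to 50 µL in MES pH 6.5 caspase-2 buffer, 1 h at 37 °C. Then iodoacetamide (62 mM final) 1 h dark RT. Samples denatured in 8 M urea/5 mM DTT and re-alkylated with IAD. Trypsin digestion overnight at 37 °C with 10% acetonitrile. C18 desalting, then gradient LC-MS/MS peptide sequencing.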

[7] = tested on: HepG2; experiment: Cytotoxicity against human HepG2 cells assessed as reduction in cell viability measured after 22 hrs by cell-titer glo assay; format: functional, cell-based
Procedure, shortened: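 HepG2 cells at 250 cells/well, 1536-well format, settled 4 h at 37 °C and 5% CO2. Compound added acoustically (50 nL), 22 h at 37 °C. CellTiter-Glo reagent added, 15 min at room temperature, then luminescence read.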

[8] = tested on: HepG2; experiment: Induction of GSH depletion in human HepG2 cells measured after 22 hrs by GSH-glo luminescence assay; conditions: HepG2, 22 h, read-out: pIC50 (converted)
[9] = molecular target: T3, Caspase-2 (Homo sapiens); experiment: Inhibition of recombinant caspase-2 (unknown origin) at 12.5 uM using Z-VDVAD-AFC as substrate measured after 40 mins by fluorescence assay relative to control
Procedure, shortened: as §2

[10] = molecular target: T1, Caspase-3; experiment: Inhibition of recombinant caspase-3 (unknown origin) using Ac-DEVD-AFC as substrate measured after 40 mins by fluorescence assay
[11] = tested on: HepG2; experiment: Induction of GSH depletion in human HepG2 cells at <10 uM measured after 22 hrs by GSH-glo luminescence assay; format: functional, cell-based
Procedure, shortened: (§3)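 HepG2 cells at 250 cells/well, 1536-well format, settled 4 h at 37 °C and 5% CO2. Compound added (50 nL), 22 h incubation. Medium removed by centrifugation. GSH-Glo reagent 30 min at RT, then Luciferin Detection Reagent 15 min at RT. Luminescence read.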

[12] = molecular target: T3, Caspase-2 (Homo sapiens); experiment: Irreversible inhibition of recombinant caspase-2 (unknown origin) assessed as ratio of Kinact/Ki using Z-VDVAD-AFC as substrate measured after 40 mins by fluorescence assay
Procedure, shortened: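 Caspase-2 kinetic fluorometric assay with Z-VDVAD-AFC. kOBS values obtained from progress curves at four or more inhibitor concentrations. kinact/Ki then derived by two-step irreversible secondary regression (Copeland).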

[13] = tested on: HepG2; experiment: Induction of GSH depletion in human HepG2 cells at >10 uM measured after 22 hrs by GSH-glo luminescence assay; format: functional, cell-based
Procedure, shortened: as §3

[14] = species: Homo sapiens; experiment: Selectivity ratio of IC50 for recombinant caspase-3 (unknown origin) to recombinant caspase-2 (unknown origin)
[15] = molecular target: T3, Caspase-2 (Homo sapiens); experiment: Covalent irreversible binding affinity to recombinant caspase-2 (unknown origin) assessed as modification at Cys320 residue […] measured after 1 hr by trypsin digestion based UPLC-MS/MS analysis
Procedure, shortened: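 Recombinant caspase-2 (34 µM stock) incubated 1 h at 37 °C with compound (10 mM DMSO stock) in pH 6.5 MES buffer with NaCl, CHAPS, sucrose and 10 mM DTT. Free cysteines were capped with iodoacetamide (62 mM final, 1 h, dark, RT). Samples were dried, denatured in 8 M urea/DTT, re-alkylated, trypsin-digested overnight at 37 °C, C18-desalted and analysed by gradient LC-MS/MS peptide sequencing.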

SMILES	inhibition at 40 min, 125 µM [1]	IC50 [2]	inhibition at 40 min, 62.5 µM [3]	inhibition [4]	IC50 [5]	Activity [6]	IC50 [8]	inhibition [9]	IC50 [10]	Ratio [12]	Ratio IC50 [14]	IC50 ([7]; HepG2, 22 h)	Activity [11]	Activity [13]	Activity [7]	Activity [15]
Cc1nc(-c2ccc3c(c2)CCN3C(=O)CCl)cs1	16%	1.82 µM and 3.39 µM	10%	79%	4.9 µM	Active	1780 nM	89%	35.5 µM and > 31.6 µM	–	–	2240 nM	–	–	–	–
O=C1CN(C(=O)CCl)c2ccccc2N1	90%	1.07 µM and 3.31 µM	59%	86%	–	Active	–	92%	28.8 µM	4.49 10^4/M/s	27	–	inactive	Active	Active	–
COc1ccc2nc(NC(=O)CCl)sc2c1	21.7%	5.25 µM	–	–	–	–	–	79.7%	> 63.1 µM	–	> 12	–	–	–	–	–
NC(=O)CI	–	–	–	–	–	–	–	–	–	–	–	–	–	–	–	Active

More lines, main results first:

inhibition at 40 min, 125 µM [1]	IC50 [2]	inhibition at 40 min, 62.5 µM [3]	inhibition [4]	IC50 [5]	Activity [6]	IC50 [8]	inhibition [9]	IC50 [10]	Ratio [12]	Ratio IC50 [14]	SMILES	IC50 ([7]; HepG2, 22 h)	Activity [11]	Activity [13]	Activity [7]	Activity [15]
–	–	–	–	0.0479 µM	–	–	–	–	–	–	CC(=O)N[C@H](C(=O)N[C@@H](CC(=O)O)C(=O)N[C@H](C(=O)N[C@@H](C)C(=O)N[C@H](C=O)CC(=O)O)C(C)C)C(C)C (Ac-VDVAD-aldehyde)	–	–	–	–	–
14%	3.16 µM	0%	62%	6.03 µM	Active	–	79%	> 50.1 µM	–	> 16	CN1C(=O)CN(C(=O)CCl)c2ccc(Br)cc21	–	inactive	Active	Active	–
30%	1.29 µM	24%	92%	–	Active	–	93%	9.55 µM	5.86 10^4/M/s	7	O=C(CCl)Nc1ccc(NC(=O)c2cccs2)cc1	–	–	–	–	–
